Calls of active or inactive are those of the source. The rule behind the calls is not given here.

The test system of assay [1] is HeLa. The assay can be described thus: Cytotoxicity against human HeLa cells at 60 uM after 48 hrs […]. It counts as functional.
For assay [2], the species on record is Sus scrofa. The assay can be described thus: Inhibition of pig brain topoisomerase 1-mediated supercoiled DNA relaxation after 20 mins by agarose gel electrophoresis analysis. An outline of the steps: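 Supercoiled DNA was incubated with topo I, with or without test compound. Gel lanes included supercoiled DNA alone, DNA plus enzyme without compound, and DNA plus enzyme with camptothecin as the reference inhibitor.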

Assay [3] is filed under the species Sus scrofa. Description: Inhibition of pig brain topoisomerase 2-mediated supercoiled DNA relaxation after 20 mins by agarose gel electrophoresis analysis. An outline of the steps: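 Supercoiled DNA was incubated with topo II, with or without test compound. Gel lanes included supercoiled DNA alone, DNA plus enzyme without compound, and DNA plus enzyme with AMSA as the reference inhibitor.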

Assay [4] deals with HeLa. Description: Cytotoxicity against human HeLa cells after 48 hrs […]. To be noted: for IC50: Homo sapiens, HeLa, 48 h. It counts as functional, cell-based.
The target in assay [5] is T1, Kinesin-like protein KIF11 (Homo sapiens, UniProt P52732).
T1 sequence (P52732 whole entry): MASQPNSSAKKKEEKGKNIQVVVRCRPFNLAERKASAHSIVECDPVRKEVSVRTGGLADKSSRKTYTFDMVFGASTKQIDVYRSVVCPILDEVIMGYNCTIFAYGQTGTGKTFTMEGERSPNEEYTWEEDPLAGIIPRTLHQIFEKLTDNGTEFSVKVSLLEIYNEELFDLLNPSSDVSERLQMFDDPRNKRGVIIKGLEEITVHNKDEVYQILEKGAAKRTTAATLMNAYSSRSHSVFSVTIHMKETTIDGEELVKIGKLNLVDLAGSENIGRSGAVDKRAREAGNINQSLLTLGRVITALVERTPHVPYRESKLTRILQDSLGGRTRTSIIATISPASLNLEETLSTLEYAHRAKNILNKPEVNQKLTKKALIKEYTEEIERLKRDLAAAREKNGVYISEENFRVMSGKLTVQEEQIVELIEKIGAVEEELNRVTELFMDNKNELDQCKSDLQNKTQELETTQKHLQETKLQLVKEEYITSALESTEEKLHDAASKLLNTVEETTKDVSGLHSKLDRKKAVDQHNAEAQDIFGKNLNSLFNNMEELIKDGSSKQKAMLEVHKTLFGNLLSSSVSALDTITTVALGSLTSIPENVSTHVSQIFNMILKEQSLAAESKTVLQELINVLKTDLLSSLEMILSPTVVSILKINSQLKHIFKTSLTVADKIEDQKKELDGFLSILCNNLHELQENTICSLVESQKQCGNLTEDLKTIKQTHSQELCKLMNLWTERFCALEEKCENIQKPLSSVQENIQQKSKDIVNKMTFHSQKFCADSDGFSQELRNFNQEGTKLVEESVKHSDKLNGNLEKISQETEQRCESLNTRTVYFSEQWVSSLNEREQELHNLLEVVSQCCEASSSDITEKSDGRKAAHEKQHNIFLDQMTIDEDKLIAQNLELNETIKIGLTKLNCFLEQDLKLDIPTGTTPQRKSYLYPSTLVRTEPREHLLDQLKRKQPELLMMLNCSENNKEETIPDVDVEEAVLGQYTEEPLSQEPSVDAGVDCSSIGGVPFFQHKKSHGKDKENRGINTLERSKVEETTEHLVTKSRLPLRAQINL
Description: Inhibition of human C-terminally His6-tagged microtubule-activated KSP motor domain ATPase activity after 30 mins by luciferase-derived luminescence assay.

For assay [6], the system named is HeLa. The assay can be described thus: Cell cycle arrest in human HeLa cells assessed as accumulation at M phase at 36 uM after 20 hrs by DAPI staining relative to taxol. It counts as functional. The note with it: in the assay text read “at 32 uM” for “at 36 uM”. An outline of the steps:
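HeLa cells were exposed to compound for 20 h and scored for M-phase arrest. Mitotic index was expressed as a percentage of the induction given by 0.1 μM taxol.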

The test system of assay [7] is HeLa. The assay can be described thus: Cell cycle arrest in human HeLa cells assessed as accumulation at G2/M phase with incomplete chromosome condensation at 36 uM after 20 hrs by DAPI staining. It counts as functional, cell-based.

Consider `Oc1ccc2c(c1)[nH]c1ccccc12`, for which, in assay [1], the inhibition at 60 µM is less than 50%.
Consider `COc1ccc2c(c1)[nH]c1c(C)nccc12`, for which the inhibition entry in assay [2] and in assay [3] was “Active” in each case.
As to `CC(C)c1ccc2c(c1)[nH]c1ccccc12`, the 50% inhibitory concentration (IC50) in assay [4] and in assay [5] was 1.5 µM each time.
Take `COC(=O)c1ccc2c(c1)[nH]c1ccccc12`: the inhibition at 60 µM in assay [1] is less than 50%. Further, the IC50 in assay [5] was determined as 11 µM.
The molecule `COC(=O)c1ccc2[nH]c3cc(C(C)(C)C)ccc3c2c1` yielded an inhibition at 60 µM in assay [1] of less than 50%. Besides, in assay [5], half-maximal inhibition (IC50) required 0.39 µM.
In the same order, the values of `Cc1ccc2[nH]c3ccc(C(F)(F)F)cc3c2c1` are less than 50% and 8.8 µM.
For the molecule `c1ccc2c(c1)[nH]c1c3c(ccc12)CCCC3`, the IC50 in assay [4] was determined as 30 µM; in assay [5], 1.6 µM.
With `c1ccc2c(c1)ccc1c3ccccc3[nH]c21`, the inhibition at 60 µM in assay [1] is less than 50%. In assay [5], half-maximal inhibition (IC50) required 4.6 µM.
For `CC(=O)c1ccc2[nH]c3cc(C)ccc3c2c1`, the figures for the IC50 in assay [4] and in assay [5] were 51 µM and 1.6 µM, respectively.
With `FC(F)c1ccc2c(c1)[nH]c1ccccc12`, the IC50 is 46 µM in assay [4] and 0.87 µM in assay [5].
For `CC(C)(C)c1ccc2c(c1)[nH]c1cc(C(F)(F)F)ccc12`, the inhibition at 60 µM in assay [1] is less than 50%. Further, the midpoint of inhibition in assay [5], the IC50, lay at 1.4 µM.
`CCCCN1C(=O)[C@@H]2Cc3c([nH]c4ccccc34)[C@@H](c3cccc(O)c3)N2C1=O`: the half-maximal inhibitory concentration (IC50) in assay [4] is 8.6 µM; in assay [5] it was 7.1 µM.
The molecule `O=Cc1ccc2[nH]c3ccccc3c2c1` gave an inhibition at 60 µM in assay [1] of less than 50%. This molecule showed an IC50 in assay [5] of 17 µM.
Turning to `CC(C)(C)Oc1ccc2c(c1)[nH]c1ccccc12`, in assay [1], the inhibition at 60 µM was less than 50%. Also, the “inhibition (INH)” value in assay [4] was less than 50%. In assay [5], the IC50 came out at 3.2 µM.
Turning to `O=Cc1ccc2c(c1)[nH]c1ccccc12`, in assay [1], the inhibition at 60 µM was less than 50%. This molecule also registered an IC50 in assay [5] of 13 µM.
Taken in the same sequence, the figures for `CCc1ccc2c(c1)[nH]c1ccccc12` were less than 50% and 2.8 µM.
On to `CC(C)(C)c1cccc2c1[nH]c1ccccc12`, for which the values for the IC50 in assay [4] and in assay [5] were 41 µM and 14 µM, respectively.
For the molecule `c1ccc2c(c1)[nH]c1cc3c(cc12)CCCC3`, the inhibition at 60 µM in assay [1] is less than 50%. 25 µM corresponded to half-maximal inhibition in assay [5] (IC50).
`Cn1c2ccccc2c2ccc(C(F)(F)F)cc21`: the inhibition at 60 µM in assay [1] was less than 50%. Further, in assay [5], the IC50 is 5.6 µM.
Consider `CC(C)(C)c1ccc2c(c1)[nH]c1ccc(C(=O)O)cc12`, for which the inhibition at 60 µM in assay [1] is less than 50%. In assay [5], this molecule had an IC50 of 11 µM.
Turning to `CC(C)(C)c1ccc2[nH]c3ccccc3c2c1`, the values for the IC50 in assay [4] and in assay [5] were 6.5 µM and 0.24 µM, respectively. Also, the Activity in assay [6] stood at 76%. Moreover, the result in assay [7] was Active.
Take `FC(F)(F)Oc1ccc2c(c1)[nH]c1ccccc12`: the values for the IC50 in assay [4] and in assay [5] were 29 µM and 0.51 µM, respectively.
Molecule `Cc1ccc2c(c1)[nH]c1ccc(F)cc12` registered an inhibition at 60 µM in assay [1] of less than 50%. In assay [5], the IC50 is 7.5 µM.
Taken in the same sequence, the figures for `Cc1cccc2c1[nH]c1ccccc12` were less than 50% and 23 µM.
Regarding `Cc1ccc2c(c1)[nH]c1ccc(C(F)(F)F)cc12`, the values for the IC50 in assay [4] and in assay [5] were 35 µM and 11 µM, respectively.
In turn, `FC(F)(F)c1cccc2c1[nH]c1ccccc12` displayed an inhibition at 60 µM in assay [1] of less than 50%. The molecule further had an IC50 in assay [5] of 3.3 µM.
For the molecule `Cc1ccc2c(c1)[nH]c1ccccc12`, the inhibition at 60 µM in assay [1] is less than 50%. Moreover, in assay [5], the 50% inhibitory concentration (IC50) was 22 µM.

In general, inhibition refers to the share of the control response that was lost under treatment. Broadly, the IC50 is the concentration at which inhibition is half-maximal.

These data come from ChEMBL document CHEMBL1177716, “Kinesin spindle protein (KSP) inhibitors with 2,3-fused indole scaffolds” (J Med Chem, 2010).
